Key:
Format in all cases: functional
[1] = system: SN12C; test: Growth inhibition of human SN12C cells incubated for 48 hrs by sulforhodamine B assay; details: for TGI: read-out: pTGI (converted)
Procedure, shortened: (§1)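 Run in the NCI-60 human tumour cell line panel with dose-response testing. GI50 was determined for each cell line from its dose-response data.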

[2] = system: UO-31; test: Growth inhibition of human UO31 cells incubated for 48 hrs by sulforhodamine B assay; details: UO-31, 48 h; for TGI: read-out: pTGI (converted)
Procedure, shortened: (§2)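 Tested in the NCI 60-human-tumour-cell-line screen using the five-dose format. GI₅₀ was derived from each cell line's dose-response. TGI and LC₅₀ were derived from the same dose-response data.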

[3] = system: HCT-116; test: Growth inhibition of human HCT116 cells incubated for 48 hrs by sulforhodamine B assay; details: HCT-116, 48 h; for TGI: read-out: pTGI (converted); procedure, shortened: as §1
[4] = system: U-251; test: Growth inhibition of human U251 cells incubated for 48 hrs by sulforhodamine B assay; details: U-251, 48 h; for TGI: read-out: pTGI (converted); procedure, shortened: as §2
[5] = system: PC-3; test: Growth inhibition of human PC3 cells incubated for 48 hrs by sulforhodamine B assay; details: PC-3, 48 h; for CC50: read-out: pLC50 (the source's name) (converted); for TGI: read-out: pTGI (converted); procedure, shortened: as §1
[6] = system: SF-268; test: Growth inhibition of human SF268 cells incubated for 48 hrs by sulforhodamine B assay; details: SF-268, 48 h; for TGI: read-out: pTGI (converted); procedure, shortened: as §1
[7] = system: OVCAR-8; test: Growth inhibition of human OVCAR8 cells incubated for 48 hrs by sulforhodamine B assay; details: OVCAR-8, 48 h; for TGI: read-out: pTGI (converted); procedure, shortened: as §1
[8] = system: SK-MEL-28; test: Growth inhibition of human SK-MEL-28 cells incubated for 48 hrs by sulforhodamine B assay; details: SK-MEL-28, 48 h; for TGI: read-out: pTGI (converted); procedure, shortened: as §1
[9] = system: SW-620; test: Growth inhibition of human SW620 cells incubated for 48 hrs by sulforhodamine B assay; details: SW-620, 48 h; for TGI: read-out: pTGI (converted); procedure, shortened: as §2
[10] = system: SK-MEL-5; test: Growth inhibition of human SK-MEL-5 cells incubated for 48 hrs by sulforhodamine B assay; details: SK-MEL-5, 48 h; for TGI: read-out: pTGI (converted); procedure, shortened: as §1
[11] = system: CAKI-1; test: Growth inhibition of human Caki1 cells incubated for 48 hrs by sulforhodamine B assay; details: CAKI-1, 48 h; for TGI: read-out: pTGI (converted); procedure, shortened: as §1
[12] = system: MOLT-4; test: Growth inhibition of human MOLT4 cells incubated for 48 hrs by sulforhodamine B assay; details: MOLT-4, 48 h; for TGI: read-out: pTGI (converted); procedure, shortened: as §1
[13] = system: Hs-578T; test: Growth inhibition of human Hs578T cells incubated for 48 hrs by sulforhodamine B assay; details: for TGI: read-out: pTGI (converted); procedure, shortened: as §1
[14] = system: NCI-H23; test: Growth inhibition of human NCI-H23 cells incubated for 48 hrs by sulforhodamine B assay; details: NCI-H23, 48 h; for TGI: read-out: pTGI (converted); procedure, shortened: as §1
[15] = system: MDA-MB-435; test: Growth inhibition of human MDA-MB-435 cells incubated for 48 hrs by sulforhodamine B assay; details: MDA-MB-435, 48 h; for TGI: read-out: pTGI (converted); procedure, shortened: as §1
[16] = system: SF-539; test: Growth inhibition of human SF539 cells incubated for 48 hrs by sulforhodamine B assay; details: SF-539, 48 h; for TGI: read-out: pTGI (converted); procedure, shortened: as §1
[17] = system: HOP-92; test: Growth inhibition of human HOP92 cells incubated for 48 hrs by sulforhodamine B assay; details: HOP-92, 48 h; for TGI: read-out: pTGI (converted); procedure, shortened: as §1
[18] = system: NCI-H522; test: Growth inhibition of human NCI-H522 cells incubated for 48 hrs by sulforhodamine B assay; details: NCI-H522, 48 h; for TGI: read-out: pTGI (converted); procedure, shortened: as §1
[19] = system: A498; test: Growth inhibition of human A498 cells incubated for 48 hrs by sulforhodamine B assay; details: A498, 48 h; for TGI: read-out: pTGI (converted)
Procedure, shortened: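 Run within the NCI-60 human tumour cell line panel as a dose-response screen. For each cell line the readouts are GI50, TGI and LC50. Per-line log values also feed a mean-graph analysis, in which the arithmetic mean of the log values across all lines is subtracted from each line's log value.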

[20] = system: EKVX; test: Growth inhibition of human EKVX cells incubated for 48 hrs by sulforhodamine B assay; details: for TGI: read-out: pTGI (converted); procedure, shortened: as §1
[21] = system: NCI-H460; test: Growth inhibition of human NCI-H460 cells incubated for 48 hrs by sulforhodamine B assay; details: NCI-H460, 48 h; for TGI: read-out: pTGI (converted); procedure, shortened: as §1
[22] = system: NCI/ADR-RES; test: Growth inhibition of human NCI/ADR-RES cells incubated for 48 hrs by sulforhodamine B assay; details: for CC50: read-out: pLC50 (the source's name) (converted); for TGI: read-out: pTGI (converted); procedure, shortened: as §1
[23] = system: SK-OV-3; test: Growth inhibition of human SKOV3 cells incubated for 48 hrs by sulforhodamine B assay; details: SK-OV-3, 48 h; for TGI: read-out: pTGI (converted); procedure, shortened: as §1
[24] = system: KM12; test: Growth inhibition of human KM12 cells incubated for 48 hrs by sulforhodamine B assay; details: KM12, 48 h; for TGI: read-out: pTGI; procedure, shortened: as §1
[25] = system: A549; test: Growth inhibition of human A549/ATCC cells incubated for 48 hrs by sulforhodamine B assay; details: A549, 48 h; for TGI: read-out: pTGI (converted); procedure, shortened: as §1
[26] = system: OVCAR-5; test: Growth inhibition of human OVCAR5 cells incubated for 48 hrs by sulforhodamine B assay; details: OVCAR-5, 48 h; for TGI: read-out: pTGI (converted); procedure, shortened: as §1
[27] = system: HCT-15; test: Growth inhibition of human HCT15 cells incubated for 48 hrs by sulforhodamine B assay; details: HCT-15, 48 h; for TGI: read-out: pTGI (converted); procedure, shortened: as §1
[28] = system: RXF 393; test: Growth inhibition of human RXF393 cells incubated for 48 hrs by sulforhodamine B assay; details: RXF 393, 48 h; for CC50: read-out: pLC50 (the source's name) (converted); for TGI: read-out: pTGI (converted); procedure, shortened: as §1
[29] = system: SF-295; test: Growth inhibition of human SF295 cells incubated for 48 hrs by sulforhodamine B assay; details: SF-295, 48 h; for TGI: read-out: pTGI (converted); procedure, shortened: as §1
[30] = system: K562; test: Growth inhibition of human K562 cells incubated for 48 hrs by sulforhodamine B assay; details: K562, 48 h; for TGI: read-out: pTGI (converted); procedure, shortened: as §1

## COC(=O)/C=C1\CC[C@H]2[C@@H](CC(=O)[C@H]3C(C)(C)C(=O)CC[C@]23C)[C@H]1C
[1]
  GI50: 513 nM
  LC50: > 34700 nM
  TGI: 1860 nM
[2]
  GI50: 550 nM
  LC50: 2240 nM
  TGI: 1100 nM
[3]
  GI50: 646 nM
  LC50: 2880 nM
  TGI: 1380 nM
[4]
  GI50: 646 nM
  LC50: 2630 nM
  TGI: 1320 nM
[5]
  GI50: 933 nM
  CC50: > 34700 nM
  TGI: 2750 nM
[6]
  GI50: 331 nM
  LC50: 1910 nM
  TGI: 813 nM
[7]
  GI50: 851 nM
  LC50: 11000 nM
  TGI: 2290 nM
[8]
  GI50: 1170 nM
  LC50: > 34700 nM
  TGI: 5010 nM
[9]
  GI50: 708 nM
  LC50: 9120 nM
  TGI: 1700 nM
[10]
  GI50: 708 nM
  LC50: 3160 nM
  TGI: 1480 nM
[11]
  GI50: 661 nM
  LC50: 2950 nM
  TGI: 1380 nM
[12]
  GI50: 195 nM
  LC50: > 34700 nM
  TGI: 1150 nM
[13]
  GI50: 417 nM
  LC50: > 34700 nM
  TGI: 1660 nM
[14]
  GI50: 661 nM
  LC50: > 34700 nM
  TGI: 1780 nM
[15]
  GI50: 1070 nM
  LC50: 20400 nM
  TGI: 3800 nM
[16]
  GI50: 575 nM
  LC50: 2090 nM
  TGI: 1100 nM
[17]
  GI50: 1000 nM
  LC50: > 34700 nM
  TGI: 3470 nM
[18]
  GI50: 166 nM
  LC50: > 34700 nM
  TGI: 977 nM
[19]
  LC50: > 34700 nM
  TGI: 1740 nM
[20]
  GI50: 407 nM
  LC50: 1910 nM
  TGI: 871 nM
[21]
  GI50: 170 nM
  LC50: 2140 nM
  TGI: 661 nM
[22]
  GI50: 741 nM
  CC50: > 34700 nM
  TGI: 1910 nM
[23]
  GI50: 1020 nM
  LC50: > 34700 nM
  TGI: 3160 nM
[24]
  GI50: 1230 nM
  LC50 (concentration killing 50% of cells): 24000 nM
  TGI: 5250 nM
[25]
  GI50: 427 nM
  LC50: 1820 nM
  TGI: 891 nM
[26]
  GI50: 776 nM
  LC50: 21400 nM
  TGI: 2340 nM
[27]
  GI50: 692 nM
  LC50: 3310 nM
  TGI: 1510 nM
[28]
  GI50: 776 nM
  CC50: > 34700 nM
  TGI: 2570 nM
[29]
  GI50: 741 nM
  LC50: 6030 nM
  TGI: 1740 nM
[30]
  GI50: 1150 nM
  LC50: > 34700 nM
  TGI: 5370 nM

## COC(=O)/C=C1\CC[C@H]2[C@@H](CC(=O)[C@H]3C(C)(C)[C@@H](O)CC[C@]23C)[C@H]1C
[1]
  GI50: 1100 nM
  LC50: > 34700 nM
  TGI: 5890 nM
[2]
  GI50: 1050 nM
  LC50: 16200 nM
  TGI: 5010 nM
[3]
  GI50: 1410 nM
  LC50: > 34700 nM
  TGI: 6310 nM
[4]
  GI50: 1700 nM
  LC50: 19500 nM
  TGI: 6760 nM
[5]
  GI50: 3160 nM
  CC50: > 34700 nM
  TGI: 15800 nM
[6]
  GI50: 1170 nM
  LC50: 14500 nM
  TGI: 4470 nM
[7]
  GI50: 1380 nM
  LC50: > 34700 nM
  TGI: 7240 nM
[8]
  GI50: 9330 nM
  LC50: > 34700 nM
  TGI: 33100 nM
[9]
  GI50: 1740 nM
  LC50: > 34700 nM
  TGI: 10000 nM
[10]
  GI50: 1290 nM
  LC50: 25700 nM
  TGI: 5750 nM
[11]
  GI50: 1380 nM
  LC50: > 34700 nM
  TGI: 6760 nM
[12]
  GI50: 813 nM
  LC50: > 34700 nM
  TGI: 2140 nM
[13]
  GI50: 955 nM
  LC50: > 34700 nM
  TGI: 3390 nM
[14]
  GI50: 1230 nM
  LC50: > 34700 nM
  TGI: 7760 nM
[15]
  GI50: 8510 nM
  LC50: > 34700 nM
  TGI: > 34700 nM
[16]
  GI50: 1350 nM
  LC50: 16200 nM
  TGI: 5500 nM
[17]
  GI50: 5750 nM
  LC50: > 34700 nM
  TGI: 23400 nM
[18]
  GI50: 741 nM
  LC50: 27500 nM
  TGI: 2290 nM
[19]
  LC50: > 34700 nM
  TGI: 14800 nM
[20]
  GI50: 871 nM
  LC50: 11000 nM
  TGI: 2690 nM
[21]
  GI50: 776 nM
  LC50: 5130 nM
  TGI: 1740 nM
[22]
  GI50: 1200 nM
  CC50: > 34700 nM
  TGI: 6610 nM
[23]
  GI50: 8510 nM
  LC50: > 34700 nM
  TGI: 22900 nM
[24]
  GI50: 11000 nM
  LC50 (concentration killing 50% of cells): > 34700 nM
  TGI: > 34700 nM
[25]
  GI50: 603 nM
  LC50: 2090 nM
  TGI: 1120 nM
[26]
  GI50: 5890 nM
  LC50: > 34700 nM
  TGI: 17400 nM
[27]
  GI50: 4070 nM
  LC50: 30200 nM
  TGI: 11000 nM
[28]
  GI50: 933 nM
  CC50: > 34700 nM
  TGI: 3310 nM
[29]
  GI50: 1450 nM
  LC50: > 34700 nM
  TGI: 7590 nM
[30]
  GI50: 5130 nM
  LC50: > 34700 nM
  TGI: 28800 nM
